Columns and labels:
NaV1.5 = NaV1.5 (Homo sapiens, UniProt Q14524); assay: Cell membrane chromatography; assay type: binding; settings: capacity factor k′; reflects potential cardiac toxicity; k′ < 0 labeled as 0
rats [1] = assay: Cutaneous trunci pinprick model; assay type: in vivo, rat; settings: 62.3 mmol/L, subcutaneous
In short: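 Male SD rats under 1%–3% isoflurane had about 6 cm × 6 cm of back shaved, swabbed with alcohol and split into four areas. Test compound (62.3 mmol/L) was given by s.c. infiltration. Pinprick scored 1 for no response and 0 for response. Duration ran from onset to expiration, expressed as mean-score MPE. Effective block was ≥50% MPE; complete block was 100% MPE.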

rats [2] = assay: Sciatic nerve block model; assay type: in vivo, rat; settings: 62.3 mmol/L near sciatic nerve
In short: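 Test compound (62.3 mmol/L) was injected near the sciatic nerve. Hind limbs were tested every 30 min until back to pre-test baseline. Sensory: paw withdrawal latency on a 55 °C hotplate, timed by stopwatch. Motor: extensor postural thrust in grams on a digital balance. Recovery was 50% of baseline.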

rats [3] = assay: CFA-induced chronic plantar inflammatory pain model; assay type: in vivo, rat; settings: 62.3 mmol/L, 0.2 mL subcutaneous at swollen foot
In short: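 Male SD rats (6–8 weeks, 250–300 g) under 1%–3% isoflurane had CFA injected into the right foot. Test compound (62.3 mmol/L, 0.2 mL) or equal-volume saline was given s.c. at the swollen site. Electronic von Frey stimulation to the side of the foot every 10 min after onset. Anesthesia failed when the value fell to half the limb-weight-to-baseline difference or below.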

rats [4] = assay: Plantar incisional pain model; assay type: in vivo, rat; settings: 0.2 mL near incision
In short: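 Rats with a plantar incision received test compound or saline, 0.2 mL, near the incision. Local anesthesia was assessed by von Frey stimulation of the lateral sole.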

[5] = system: NaV currents in rat dorsal root ganglion (DRG) neurons; assay: Whole-cell patch clamp, sodium current in DRG neurons; assay type: cell-based
In short: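 Male rat DRG neurons (180–200 g donors) were dissociated with collagenase IV (2 mg/mL) then trypsin (10 mg/mL) for 30 min, plated on poly-L-lysine and grown in Neurobasal with FBS and B27. Whole-cell voltage clamp used 3–4 MΩ electrodes. I/V steps ran from −90 to +40 mV in 10 mV increments, 50 ms each.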

[6] = system: NaV currents in rat trigeminal neuron (TG) neurons; assay: Whole-cell patch clamp, sodium current in TG neurons; assay type: cell-based
[7] = Systemic toxicity, intravenous; settings: ICR, mouse, in vivo
[8] = Systemic toxicity, subcutaneous injection; assay type: in vivo, rat; settings: Sprague-Dawley, rat, in vivo, sc
SD rats = assay: Systemic toxicity, subcutaneous injection; assay type: in vivo, rat; settings: TI = LD50/ED50, s.c.
hERG channel = hERG channel (Homo sapiens, UniProt Q12809); assay: hERG potassium current inhibition; assay type: cell-based
in vitro [9] = assay type: in vitro ADME; settings: rat, microsomes, pH 7.4
in vitro [10] = assay type: in vitro ADME; settings: human, microsomes, pH 7.4
[11] = Pharmacokinetics after subcutaneous injection; assay type: in vivo; settings: male, Sprague-Dawley, rat, plasma, sc, 62.3 mmol/L
rats [12] = assay: Dental pulp injury pain model; assay type: in vivo, rat; settings: compared with AT
In short: (§1)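 Oral pain models in rats under 1%–3% isoflurane, with test compound given as local anesthetic. Food intake and body-weight change were measured on a precision balance over 24 h. Facial grooming was video-recorded for 1 h after dosing.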

rats [13] = assay: Gingival incision pain model; assay type: in vivo, rat
In short: as §1

rats [14] = assay: Tooth extraction pain model; assay type: in vivo, rat
In short: as §1

IL-1β, IL-6, TNFα = assay: LPS-induced inflammatory factor expression; assay type: cell-based, rat; settings: LPS 24 h, DRG neurons and PC12 cells; similar to LD, stronger than AT
NLRP3 inflammasome = NLRP3 inflammasome activation after LPS; assay type: cell-based, rat
In short: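 DRG neurons and NGF-differentiated PC12 cells, with LPS given before or together with test compound. ASC specks: 3% paraformaldehyde 15 min, 0.5% Triton X-100 15 min, 5% BSA 2 h, anti-ASC 1:200 overnight at 4 °C, secondary 1:500 1 h in the dark, DAPI, fluorescence microscopy. Western blot: PVDF, 5% milk 2 h, anti-NLRP3 and anti-caspase-1 1:1000 overnight at 4 °C.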

DRG neurons = assay: LPS-induced ROS production, cytoplasmic mtDNA release, 8-OHdG; assay type: cell-based, rat; settings: PC12 cells
rats [15] = assay: Local anesthetic toxicity, blood biochemistry and organ pathology; assay type: in vivo, rat
In short: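 Test compound was given in the rat sciatic nerve block model. Rats were killed at 7 and 14 days. Sciatic nerve and surrounding tissue were HE-stained and inflammatory cells counted in equal-sized areas (nerve:surrounding 1:1). Serum ALT, AST, LDH, α-HBDH, CREA and UREA were run on an automatic analyser. Heart, liver and kidney were HE-stained for pathology.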

Sequence of NaV1.5 (Q14524 whole entry): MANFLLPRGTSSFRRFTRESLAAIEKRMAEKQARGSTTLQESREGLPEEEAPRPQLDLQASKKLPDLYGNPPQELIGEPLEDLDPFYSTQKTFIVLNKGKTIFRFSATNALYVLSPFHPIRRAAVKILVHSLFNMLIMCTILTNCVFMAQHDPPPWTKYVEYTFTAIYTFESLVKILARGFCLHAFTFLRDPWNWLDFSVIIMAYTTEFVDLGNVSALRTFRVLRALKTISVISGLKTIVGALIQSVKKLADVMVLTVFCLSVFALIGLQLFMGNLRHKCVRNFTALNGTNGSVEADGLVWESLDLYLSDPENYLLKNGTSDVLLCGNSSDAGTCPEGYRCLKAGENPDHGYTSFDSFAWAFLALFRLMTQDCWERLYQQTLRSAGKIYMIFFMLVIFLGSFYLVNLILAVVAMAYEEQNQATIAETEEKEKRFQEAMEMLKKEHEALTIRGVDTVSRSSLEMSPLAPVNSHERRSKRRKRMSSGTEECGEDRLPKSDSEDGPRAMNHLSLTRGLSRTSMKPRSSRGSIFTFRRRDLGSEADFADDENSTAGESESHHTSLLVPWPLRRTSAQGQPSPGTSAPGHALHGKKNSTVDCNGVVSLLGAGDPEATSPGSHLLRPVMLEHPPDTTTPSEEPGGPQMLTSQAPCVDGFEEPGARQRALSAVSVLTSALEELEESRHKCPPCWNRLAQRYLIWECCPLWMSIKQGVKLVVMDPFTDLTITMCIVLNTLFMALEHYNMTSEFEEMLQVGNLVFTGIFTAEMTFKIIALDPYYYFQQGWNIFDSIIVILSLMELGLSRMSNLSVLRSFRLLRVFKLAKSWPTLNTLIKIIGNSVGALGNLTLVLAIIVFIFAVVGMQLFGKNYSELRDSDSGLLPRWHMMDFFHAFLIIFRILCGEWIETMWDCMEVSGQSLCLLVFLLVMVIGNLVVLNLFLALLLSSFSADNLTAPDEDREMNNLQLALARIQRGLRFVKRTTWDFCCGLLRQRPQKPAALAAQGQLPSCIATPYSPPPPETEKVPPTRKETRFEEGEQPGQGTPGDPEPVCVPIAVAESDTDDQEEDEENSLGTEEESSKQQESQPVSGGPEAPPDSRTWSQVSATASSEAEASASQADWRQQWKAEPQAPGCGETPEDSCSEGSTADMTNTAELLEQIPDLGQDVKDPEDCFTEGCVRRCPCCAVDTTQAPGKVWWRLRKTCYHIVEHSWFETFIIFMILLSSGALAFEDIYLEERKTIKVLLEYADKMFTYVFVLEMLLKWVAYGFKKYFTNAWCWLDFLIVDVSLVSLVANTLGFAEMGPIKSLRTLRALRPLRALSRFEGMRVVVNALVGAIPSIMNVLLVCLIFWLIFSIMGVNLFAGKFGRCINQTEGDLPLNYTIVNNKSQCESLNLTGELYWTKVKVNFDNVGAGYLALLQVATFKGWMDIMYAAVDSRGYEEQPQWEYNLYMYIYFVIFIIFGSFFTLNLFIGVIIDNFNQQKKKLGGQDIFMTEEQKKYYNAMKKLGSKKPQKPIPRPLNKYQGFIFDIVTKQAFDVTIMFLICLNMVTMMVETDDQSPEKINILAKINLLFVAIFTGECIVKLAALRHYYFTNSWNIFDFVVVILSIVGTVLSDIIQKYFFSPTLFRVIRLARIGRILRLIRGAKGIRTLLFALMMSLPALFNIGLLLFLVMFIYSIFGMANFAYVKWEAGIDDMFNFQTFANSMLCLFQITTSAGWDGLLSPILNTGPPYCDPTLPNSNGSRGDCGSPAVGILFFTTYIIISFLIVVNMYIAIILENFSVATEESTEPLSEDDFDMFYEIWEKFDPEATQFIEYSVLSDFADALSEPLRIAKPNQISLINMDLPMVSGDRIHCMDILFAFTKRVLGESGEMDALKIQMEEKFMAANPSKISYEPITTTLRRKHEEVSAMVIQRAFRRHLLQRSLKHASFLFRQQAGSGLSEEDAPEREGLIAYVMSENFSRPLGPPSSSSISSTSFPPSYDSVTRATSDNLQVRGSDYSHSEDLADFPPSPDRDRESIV
Sequence of hERG channel (Q12809 whole entry): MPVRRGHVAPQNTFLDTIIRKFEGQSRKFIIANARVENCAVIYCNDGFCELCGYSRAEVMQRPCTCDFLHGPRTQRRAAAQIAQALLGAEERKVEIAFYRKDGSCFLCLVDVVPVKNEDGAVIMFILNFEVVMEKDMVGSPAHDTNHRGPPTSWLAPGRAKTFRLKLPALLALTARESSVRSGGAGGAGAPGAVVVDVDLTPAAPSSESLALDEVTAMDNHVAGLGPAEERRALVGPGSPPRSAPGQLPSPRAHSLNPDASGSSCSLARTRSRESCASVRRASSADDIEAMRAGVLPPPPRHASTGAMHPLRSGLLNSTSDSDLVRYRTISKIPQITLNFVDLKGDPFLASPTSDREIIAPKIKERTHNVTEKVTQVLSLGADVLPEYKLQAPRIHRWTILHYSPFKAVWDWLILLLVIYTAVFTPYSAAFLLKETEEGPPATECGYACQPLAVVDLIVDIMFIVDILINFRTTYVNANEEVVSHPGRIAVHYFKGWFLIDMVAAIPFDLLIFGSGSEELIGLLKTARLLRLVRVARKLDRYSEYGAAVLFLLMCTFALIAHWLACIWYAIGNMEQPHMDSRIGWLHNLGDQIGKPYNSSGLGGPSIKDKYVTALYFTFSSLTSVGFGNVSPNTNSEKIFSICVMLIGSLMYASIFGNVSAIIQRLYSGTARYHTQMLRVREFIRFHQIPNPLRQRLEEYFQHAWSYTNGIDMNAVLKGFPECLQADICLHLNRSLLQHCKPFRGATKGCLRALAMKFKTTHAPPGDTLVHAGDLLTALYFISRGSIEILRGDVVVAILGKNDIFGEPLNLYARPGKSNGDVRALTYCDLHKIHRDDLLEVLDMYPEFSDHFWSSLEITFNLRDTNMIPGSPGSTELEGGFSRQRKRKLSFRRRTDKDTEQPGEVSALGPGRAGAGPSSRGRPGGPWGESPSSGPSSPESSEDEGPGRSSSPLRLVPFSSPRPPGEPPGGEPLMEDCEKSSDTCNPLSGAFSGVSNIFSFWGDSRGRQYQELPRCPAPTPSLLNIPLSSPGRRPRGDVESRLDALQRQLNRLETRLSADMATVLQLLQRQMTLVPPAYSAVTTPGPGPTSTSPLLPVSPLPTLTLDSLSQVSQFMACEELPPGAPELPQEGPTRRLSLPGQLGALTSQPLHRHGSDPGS

SMILES: CCCCN1CCN(C(C)C(=O)Nc2c(C)csc2C(=O)OC)CC1 (centres unmarked) [AT-17, Methyl 3-(2-(4-butylpiperazin-1-yl)propanamido)-4-methylthiophene-2-carboxylate]
- k′ NaV1.5 (NaV1.5): 22.4
- subcutaneous infiltration duration (rats [1]): 400 min
- motor block duration (rats [2]; extensor postural thrust): 260 min
- duration of effective sensory blockade (rats [2]; hotplate test): 200 min
- duration of action (anesthesia) under CFA-induced chronic inflammation (rats [3]): 83.3 min
- anesthesia result in acute inflammation model through plantar incision (rats [4]): improved results
- IC50 ([5]; F-11 rat/mouse fusion cell line, DRG neuron, read-out: IC50 sodium current): 31.6 ± 2.07 µM
- reduction in the peak current compared to AT (I‒V relationship) ([5]; rat DRG neurons): 36.35%
- reduction in peak current compared to AT (I‒V relationship) [6]: 10.56%
- LD50 [7]: 43.5 mg/kg
- LD50 at 24 h [8]: 424 mg/kg
- TI (SD rats): 149.17
- inhibition at 100 μM/L (hERG channel): 38%
- half-life (in vitro [9]): 1.03 h
- half-life (in vitro [10]): 1.25 h
- AUC(0-t) [11]: 5550 ng·h/mL
- Tmax [11]: 1 h
- half-life [11]: 0.823 h
- weight loss and pain-related decreases in food intake (rats [12]): more effective
- face grooming frequency (rats [13]): significantly lowered
- recovery in body weight and food intake (rats [13]; compared with AT): more pronounced recovery
- weight loss and food intake (rats [14]): significantly mitigating
- inflammatory factors (IL-1β, IL-6, TNFα) expression (IL-1β, IL-6, TNFα): significantly inhibited
- LPS-induced ASC speck formation (NLRP3 inflammasome; DRG neurons, PC12 cells): inhibits
- NLRP3, ASC, and pro-Casp1 expression (NLRP3 inflammasome; LPS, acute and chronic conditions): modestly reduced
- LPS-induced ROS production, cytoplasmic mtDNA release, and 8-OHdG levels (DRG neurons): reduced
- ALT, AST, LDH, α-HBDH, CREA, UREA levels vs control group (rats [15]; rats, 7 days and 14 days post-administration): no marked differences
- pathological assessment of heart, liver, and kidney vs control group (rats [15]; rats, local administration to the sciatic nerve): no significant pathological changes
- number of inflammatory cells in tissues compared with AT (rats [15]; sciatic nerve block model, HE, ImageJ): significantly lower

Source: publication PMC11252475 (Acta Pharmaceutica Sinica. B, 2024)
